For assay [1], the target named is Melanocyte-stimulating hormone receptor (Homo sapiens, UniProt Q01726). Kind of assay: Activity at human MC1R by cAMP accumulation in SaoS2 cells. The class given is functional, cell-based, SAOS-2.
Assay [2] has as its target Melanocortin receptor (M1 and M4) (Homo sapiens, UniProt P32245+Q01726). Put plainly: Selectivity for human MC4R over MC1R. It counts as functional.
The target of assay [3] is T1, Melanocortin receptor 4 (Homo sapiens, UniProt P32245). Put plainly: Activity at human MC4R by cAMP accumulation in SaoS2 cells. It counts as functional, cell-based, SAOS-2. Background: cAMP levels reflect the balance of adenylyl cyclase and phosphodiesterase activity.
T1 sequence (P32245 whole entry): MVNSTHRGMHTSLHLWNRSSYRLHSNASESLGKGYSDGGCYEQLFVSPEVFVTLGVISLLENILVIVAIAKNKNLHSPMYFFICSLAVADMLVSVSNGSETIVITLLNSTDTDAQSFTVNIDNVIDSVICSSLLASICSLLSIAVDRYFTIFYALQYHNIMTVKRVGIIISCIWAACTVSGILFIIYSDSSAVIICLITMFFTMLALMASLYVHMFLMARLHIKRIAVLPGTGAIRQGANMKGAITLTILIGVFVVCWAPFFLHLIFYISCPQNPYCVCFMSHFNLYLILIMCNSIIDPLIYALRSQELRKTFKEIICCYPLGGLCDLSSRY
Assay [4] deals with T1, Melanocortin receptor 4. Put plainly: Displacement of [125I]NDP-alpha-MSH from human cloned MC4R expressed in HEK293 cells. The class given is cell-based. The gist of the method:
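Binding affinity was measured by displacement of radiolabelled [125I]NDP-alpha-MSH ([Nle4, D-Phe7]-alpha-MSH) from recombinant human MC4R expressed in HEK-293 cells.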

pEC50, pKi: −log10 of the molar value.

The term pEC50 denotes −log10 of the EC50, conventionally taken in molar units. Read a high pEC50 as a small EC50. What is called pKi is the negative decadic logarithm of the Ki, by convention in mol/L. A lower pKi goes with a large Ki.

Sequence of Melanocyte-stimulating hormone receptor (Q01726 whole entry): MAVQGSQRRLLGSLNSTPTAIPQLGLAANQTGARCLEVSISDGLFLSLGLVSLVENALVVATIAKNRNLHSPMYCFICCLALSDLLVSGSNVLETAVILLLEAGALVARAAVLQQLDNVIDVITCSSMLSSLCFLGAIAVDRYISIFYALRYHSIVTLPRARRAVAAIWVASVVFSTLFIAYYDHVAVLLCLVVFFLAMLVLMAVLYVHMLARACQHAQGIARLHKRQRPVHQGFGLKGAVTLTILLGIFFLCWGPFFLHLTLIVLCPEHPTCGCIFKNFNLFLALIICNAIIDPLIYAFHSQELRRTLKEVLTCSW

`N=C(N)NCCC[C@@H]1NC(=O)[C@@H](Cc2ccccc2)NC(=O)[C@H](Cc2c[nH]cn2)NC(=O)CCCCCCNC(=O)[C@H](Cc2c[nH]c3ccccc23)NC1=O`: the negative-log EC50 (pEC50) is 7.17 in assay [1] and 7.81 in assay [3]. Moreover, the EC50 ratio (MC1R/MC4R) in assay [2] worked out at 4.3. Also, in assay [4], the pKi is 6.61.
On to `N=C(N)NCCC[C@@H]1NC(=O)[C@H](Cc2ccccc2)NC(=O)[C@H](Cc2cnc[nH]2)NC(=O)CCCCCCCNC(=O)[C@H](Cc2c[nH]c3ccccc23)NC1=O`, for which the results for the pEC50 in assay [1] and in assay [3] were 5.29 and 5.02, respectively. In assay [2], the EC50 ratio (MC1R/MC4R) amounted to 0.53. The negative logarithm of the Ki (pKi) in assay [4] was 5.35.
The matching figures for `NC(N)=NCCC[C@@H]1NC(=O)[C@@H](Cc2ccccc2)NC(=O)[C@H](Cc2cnc[nH]2)NC(=O)CCCCCCCNC(=O)[C@H](Cc2c[nH]c3ccccc23)NC1=O`: 7.11, 7.79, 4.7 and 6.50.
On the same counts, the results for `N=C(N)NCCC[C@@H]1NC(=O)[C@@H](Cc2ccccc2)NC(=O)[C@H](Cc2c[nH]cn2)NC(=O)CCCCCNC(=O)[C@H](Cc2c[nH]c3ccccc23)NC1=O` are 5.88, 5.51, 0.42 and 6.17.
Consider `NC(N)=NCCC[C@@H]1NC(=O)[C@@H](Cc2ccccc2)NC(=O)[C@H](Cc2cnc[nH]2)NC(=O)CCCNC(=O)[C@H](Cc2c[nH]c3ccccc23)NC1=O`, for which the pEC50 was 6.57 in assay [1] and 5.80 in assay [3]. The EC50 ratio (MC1R/MC4R) in assay [2] turned out to be 0.17. This compound gave a pKi in assay [4] of 5.24.
With `N=C(N)NCCC[C@@H]1NC(=O)[C@@H](Cc2ccccc2)NC(=O)[C@H](Cc2c[nH]cn2)NC(=O)CCCCNC(=O)[C@H](Cc2c[nH]c3ccccc23)NC1=O`, the pEC50 in assay [1] was 5.48; in assay [3], 4.99. Moreover, the EC50 ratio (MC1R/MC4R) in assay [2] was 0.33.

Source of the values: ChEMBL document CHEMBL1137420, “Design of cyclic peptides with agonist activity at melanocortin receptor-4” (Bioorg Med Chem Lett, 2006).
